The values below come from ChEMBL document CHEMBL2424622, “Development of amino-pyrimidine inhibitors of c-Jun N-terminal kinase (JNK): kinase profiling guided optimization of a 1,2,3-benzotriazole lead” (Bioorg Med Chem Lett, 2013).

In assay [1] the target is Mitogen-activated protein kinase 4 (Homo sapiens, UniProt P31152). The assay is described as follows: Competitive binding affinity to ERK4 (unknown origin) at 10 uM in presence of ATP relative to control.
Assay [2] concerns the target T1, Ephrin type-B receptor 3 (Homo sapiens) (UniProt P54753).
T1 sequence (whole entry): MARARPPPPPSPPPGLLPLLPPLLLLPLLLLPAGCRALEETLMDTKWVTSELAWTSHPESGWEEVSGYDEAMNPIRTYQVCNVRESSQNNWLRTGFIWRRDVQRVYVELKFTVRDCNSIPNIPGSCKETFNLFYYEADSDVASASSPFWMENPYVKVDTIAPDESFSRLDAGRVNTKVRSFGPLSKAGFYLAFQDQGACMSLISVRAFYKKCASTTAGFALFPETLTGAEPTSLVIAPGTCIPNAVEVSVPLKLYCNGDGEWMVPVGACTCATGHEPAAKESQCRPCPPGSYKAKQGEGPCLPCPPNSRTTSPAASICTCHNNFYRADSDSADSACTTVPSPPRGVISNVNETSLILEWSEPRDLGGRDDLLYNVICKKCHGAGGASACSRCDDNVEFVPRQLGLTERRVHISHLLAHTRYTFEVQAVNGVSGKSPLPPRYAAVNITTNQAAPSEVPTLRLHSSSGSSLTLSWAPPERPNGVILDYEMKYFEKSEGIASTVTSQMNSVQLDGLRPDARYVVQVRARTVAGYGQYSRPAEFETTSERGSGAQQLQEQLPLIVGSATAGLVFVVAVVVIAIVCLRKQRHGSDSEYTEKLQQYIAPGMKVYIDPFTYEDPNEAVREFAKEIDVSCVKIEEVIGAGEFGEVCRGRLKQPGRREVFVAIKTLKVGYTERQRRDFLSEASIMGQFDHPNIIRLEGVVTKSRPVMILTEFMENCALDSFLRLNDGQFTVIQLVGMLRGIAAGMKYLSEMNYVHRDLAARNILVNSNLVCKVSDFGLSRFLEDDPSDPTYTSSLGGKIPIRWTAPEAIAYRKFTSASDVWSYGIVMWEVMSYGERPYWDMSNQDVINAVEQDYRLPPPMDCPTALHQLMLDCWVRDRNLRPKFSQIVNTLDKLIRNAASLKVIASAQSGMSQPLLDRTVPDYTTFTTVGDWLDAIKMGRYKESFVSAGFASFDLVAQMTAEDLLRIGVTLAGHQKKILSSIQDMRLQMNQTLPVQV
Nature of the assay: Competitive binding affinity to EPHB3 (unknown origin) at 10 uM in presence of ATP relative to control. Summed up:
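In vitro ATP-site competition binding assay, part of profiling against a diverse panel of 128 kinases. Each compound was tested at a single concentration of 10 µM. Kinome selectivity was summarized as S15 selectivity scores.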

Assay [3] concerns the target T2, Tyrosine-protein kinase receptor TYRO3 (Homo sapiens) (UniProt Q06418).
T2 sequence (whole entry): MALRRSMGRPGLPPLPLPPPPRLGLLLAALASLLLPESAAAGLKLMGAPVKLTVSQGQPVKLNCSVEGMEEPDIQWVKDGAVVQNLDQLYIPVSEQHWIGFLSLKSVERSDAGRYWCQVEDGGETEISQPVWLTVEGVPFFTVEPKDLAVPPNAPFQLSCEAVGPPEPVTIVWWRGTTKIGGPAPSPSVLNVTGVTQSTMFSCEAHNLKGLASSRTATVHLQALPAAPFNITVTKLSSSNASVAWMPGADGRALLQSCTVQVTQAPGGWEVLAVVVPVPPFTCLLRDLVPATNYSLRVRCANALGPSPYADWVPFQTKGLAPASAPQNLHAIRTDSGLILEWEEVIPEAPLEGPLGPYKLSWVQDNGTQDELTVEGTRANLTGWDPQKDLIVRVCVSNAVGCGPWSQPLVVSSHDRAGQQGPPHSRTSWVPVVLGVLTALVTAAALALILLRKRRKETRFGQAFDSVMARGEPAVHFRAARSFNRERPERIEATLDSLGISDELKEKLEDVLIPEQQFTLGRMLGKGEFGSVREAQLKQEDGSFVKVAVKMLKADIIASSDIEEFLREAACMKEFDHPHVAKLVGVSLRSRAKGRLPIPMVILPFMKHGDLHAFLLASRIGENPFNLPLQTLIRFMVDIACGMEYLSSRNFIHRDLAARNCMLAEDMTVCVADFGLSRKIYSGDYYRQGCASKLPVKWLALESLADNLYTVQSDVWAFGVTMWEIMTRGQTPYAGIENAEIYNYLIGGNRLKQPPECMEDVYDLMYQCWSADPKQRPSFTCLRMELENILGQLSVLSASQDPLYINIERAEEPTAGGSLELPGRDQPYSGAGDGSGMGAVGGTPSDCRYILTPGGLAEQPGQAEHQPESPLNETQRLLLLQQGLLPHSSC
Nature of the assay: Competitive binding affinity to TYRO3 (unknown origin) at 10 uM in presence of ATP relative to control.

The target in assay [4] is Activin receptor type-1-like (Homo sapiens) (UniProt P37023). The assay is described as follows: Competitive binding affinity to ACVRL1 (unknown origin) at 10 uM in presence of ATP relative to control.
Assay [5] has as its target BDNF/NT-3 growth factors receptor (Homo sapiens) (UniProt Q16620). The assay is described as follows: Competitive binding affinity to TRKB (unknown origin) at 10 uM in presence of ATP relative to control.
Assay [6] has as its target T3, Tyrosine-protein kinase Tec (Homo sapiens) (UniProt P42680).
T3 sequence (whole entry): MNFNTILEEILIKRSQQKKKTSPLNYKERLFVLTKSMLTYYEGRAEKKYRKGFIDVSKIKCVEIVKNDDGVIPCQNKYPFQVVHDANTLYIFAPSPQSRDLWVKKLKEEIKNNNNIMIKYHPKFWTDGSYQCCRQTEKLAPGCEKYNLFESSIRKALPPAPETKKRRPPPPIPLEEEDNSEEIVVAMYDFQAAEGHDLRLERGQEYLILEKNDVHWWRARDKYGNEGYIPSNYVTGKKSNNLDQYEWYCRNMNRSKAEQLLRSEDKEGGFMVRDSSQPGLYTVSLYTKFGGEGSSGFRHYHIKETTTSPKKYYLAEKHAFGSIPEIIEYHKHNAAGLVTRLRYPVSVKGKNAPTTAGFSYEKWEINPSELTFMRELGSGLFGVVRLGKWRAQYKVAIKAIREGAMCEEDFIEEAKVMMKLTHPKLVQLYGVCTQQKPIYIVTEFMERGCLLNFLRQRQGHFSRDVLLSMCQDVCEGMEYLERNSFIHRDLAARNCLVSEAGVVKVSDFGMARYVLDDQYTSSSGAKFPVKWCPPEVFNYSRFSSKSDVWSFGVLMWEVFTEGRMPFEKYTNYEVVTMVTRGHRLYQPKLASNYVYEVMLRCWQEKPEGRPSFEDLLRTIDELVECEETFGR
Nature of the assay: Competitive binding affinity to TEC (unknown origin) at 10 uM in presence of ATP relative to control.

In assay [7] the target is Tyrosine-protein kinase Srms (Homo sapiens) (UniProt Q9H3Y6). The assay is described as follows: Competitive binding affinity to SRMS (unknown origin) at 10 uM in presence of ATP relative to control.
Tyrosine-protein kinase Srms (Homo sapiens), sequence (Q9H3Y6 whole entry): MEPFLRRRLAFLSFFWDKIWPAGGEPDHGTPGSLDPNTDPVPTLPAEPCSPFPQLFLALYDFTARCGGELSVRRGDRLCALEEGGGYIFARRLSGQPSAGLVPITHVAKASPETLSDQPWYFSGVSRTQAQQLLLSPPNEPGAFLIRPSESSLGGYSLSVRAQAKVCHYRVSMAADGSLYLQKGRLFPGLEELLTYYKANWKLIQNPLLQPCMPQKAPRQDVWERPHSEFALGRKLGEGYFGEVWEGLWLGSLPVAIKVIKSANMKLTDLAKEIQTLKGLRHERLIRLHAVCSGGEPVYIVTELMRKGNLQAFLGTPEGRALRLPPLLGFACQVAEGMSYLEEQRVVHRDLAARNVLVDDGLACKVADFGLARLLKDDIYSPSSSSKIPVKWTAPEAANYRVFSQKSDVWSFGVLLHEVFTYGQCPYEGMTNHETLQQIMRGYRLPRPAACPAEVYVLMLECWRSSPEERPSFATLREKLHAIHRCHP

Mitogen-activated protein kinase 4, sequence (P31152 whole entry): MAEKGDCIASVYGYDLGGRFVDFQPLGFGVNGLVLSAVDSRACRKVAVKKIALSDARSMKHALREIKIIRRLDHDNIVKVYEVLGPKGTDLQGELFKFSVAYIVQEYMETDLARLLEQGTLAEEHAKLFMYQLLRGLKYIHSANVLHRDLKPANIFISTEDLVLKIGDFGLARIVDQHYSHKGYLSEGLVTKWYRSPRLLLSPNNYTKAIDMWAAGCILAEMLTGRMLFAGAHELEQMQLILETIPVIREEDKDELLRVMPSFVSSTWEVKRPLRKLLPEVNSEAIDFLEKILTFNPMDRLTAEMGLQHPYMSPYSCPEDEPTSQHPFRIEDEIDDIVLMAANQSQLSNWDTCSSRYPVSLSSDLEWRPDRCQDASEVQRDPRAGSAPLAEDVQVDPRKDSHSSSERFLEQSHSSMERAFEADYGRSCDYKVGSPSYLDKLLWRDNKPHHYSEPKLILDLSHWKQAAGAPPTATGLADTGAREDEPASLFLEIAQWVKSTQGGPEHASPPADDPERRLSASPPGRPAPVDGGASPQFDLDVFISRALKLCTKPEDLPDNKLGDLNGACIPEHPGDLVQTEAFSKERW
Activin receptor type-1-like (Homo sapiens), sequence (P37023 whole entry): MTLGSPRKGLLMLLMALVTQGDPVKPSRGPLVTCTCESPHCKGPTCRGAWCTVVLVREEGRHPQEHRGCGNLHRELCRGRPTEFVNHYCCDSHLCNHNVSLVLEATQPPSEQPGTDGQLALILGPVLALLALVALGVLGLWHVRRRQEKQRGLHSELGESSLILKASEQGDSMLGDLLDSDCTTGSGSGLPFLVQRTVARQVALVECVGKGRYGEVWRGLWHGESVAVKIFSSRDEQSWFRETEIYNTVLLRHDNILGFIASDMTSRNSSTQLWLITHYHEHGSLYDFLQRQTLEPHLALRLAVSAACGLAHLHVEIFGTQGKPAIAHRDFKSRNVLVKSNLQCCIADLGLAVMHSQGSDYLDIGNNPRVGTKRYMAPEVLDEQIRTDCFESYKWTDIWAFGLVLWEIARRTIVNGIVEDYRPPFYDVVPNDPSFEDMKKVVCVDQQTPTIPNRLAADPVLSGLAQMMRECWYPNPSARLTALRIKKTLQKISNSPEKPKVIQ
BDNF/NT-3 growth factors receptor (Homo sapiens), sequence (Q16620 32-822 limits assumed): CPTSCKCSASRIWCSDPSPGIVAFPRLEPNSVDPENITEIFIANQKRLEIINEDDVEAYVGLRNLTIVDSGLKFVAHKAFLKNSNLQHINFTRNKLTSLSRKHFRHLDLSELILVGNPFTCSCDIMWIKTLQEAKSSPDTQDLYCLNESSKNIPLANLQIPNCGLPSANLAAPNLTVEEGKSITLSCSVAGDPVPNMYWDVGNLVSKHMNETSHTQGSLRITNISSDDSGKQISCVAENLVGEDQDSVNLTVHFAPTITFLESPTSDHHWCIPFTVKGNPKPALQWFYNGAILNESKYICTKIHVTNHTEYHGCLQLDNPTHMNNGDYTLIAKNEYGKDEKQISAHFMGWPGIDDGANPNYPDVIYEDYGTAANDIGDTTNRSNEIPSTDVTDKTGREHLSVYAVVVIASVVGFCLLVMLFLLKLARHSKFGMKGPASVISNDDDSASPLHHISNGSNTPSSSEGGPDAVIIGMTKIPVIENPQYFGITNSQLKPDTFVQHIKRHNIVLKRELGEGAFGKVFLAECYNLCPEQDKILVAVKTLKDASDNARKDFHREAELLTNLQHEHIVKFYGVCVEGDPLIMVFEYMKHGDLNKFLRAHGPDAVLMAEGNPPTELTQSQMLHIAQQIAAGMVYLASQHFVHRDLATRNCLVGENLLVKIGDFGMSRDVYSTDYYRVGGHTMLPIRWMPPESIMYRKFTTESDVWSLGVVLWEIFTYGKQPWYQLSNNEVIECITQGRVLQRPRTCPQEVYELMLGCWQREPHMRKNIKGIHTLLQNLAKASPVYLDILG

On to `CS(=O)(=O)CCCOc1cccc2c1ccn2-c1ccnc(N[C@H]2CC[C@H](C(=O)N3CCC(O)CC3)CC2)n1`, for which the inhibition (usually the relative decrease from the control value, in per cent) in assay [1] was greater than 85%.
With `O[C@H]1CC[C@H](Nc2nccc(-n3ccc4ccccc43)n2)CC1`, the inhibition in assay [1] is 63%; in assay [2], less than 50%; in assay [3], less than 50%; in assay [4], less than 50%; in assay [5], less than 50%; in assay [6], less than 50%. Moreover, the inhibition in assay [7] is less than 50%.
Take `O[C@H]1CC[C@H](Nc2nccc(-n3ncc4ccccc43)n2)CC1`: the inhibition in assay [1] was 99%; in assay [2], less than 50%; in assay [3], less than 50%; in assay [4], less than 50%; in assay [5], less than 50%; in assay [6], less than 50%. In addition, the inhibition in assay [7] is less than 50%.
Consider `O[C@H]1CC[C@H](Nc2nccc(-c3n[nH]c4ccccc34)n2)CC1`, for which the inhibition in assay [2] is less than 50%; in assay [3], less than 50%; in assay [4], less than 50%; in assay [5], 100%.
As to `O[C@H]1CC[C@H](Nc2nccc(-n3nnc4ccccc43)n2)CC1`, the inhibition in assay [1] is 100%; in assay [2], less than 50%; in assay [3], less than 50%; in assay [4] it was less than 50%; in assay [5], less than 50%; in assay [6], less than 50%. In addition, the inhibition in assay [7] was less than 50%.
